ChEMBL document CHEMBL3297695, “Sesquiterpenoids from Pittocaulon filare” (2014)

Legend:
Mus musculus [1] = test: Antiinflammatory activity against CD1 mouse ear edema model assessed as reduction of TPA-induced ear edema measured per ear administered topically 10 mins prior to TPA challenge measured after 4 hrs; type: functional
Procedure, shortened: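 Male CD-1 mice (25−30 g), housed at 27 ± 1 °C on a 12/12 h light−dark cycle with food and water ad libitum. Compounds were applied topically to the ear in acetone−CH2Cl2 (1:1). Edema was induced by TPA and quantified as the weight of ear biopsies taken 4 h after sample application. The ID50 is expressed in μmol/ear. Data are mean ± SEM.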

Mus musculus [2] = test: Antiinflammatory activity against TPA-induced CD1 mouse ear edema model assessed as neutrophil infiltration by measuring myeloperoxidase content at 1 umol/ear administered topically 10 mins prior to TPA challenge measured after 4 hrs relative to control; type: functional
Procedure, shortened: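 Male CD-1 mice (25−30 g), ear edema induced by TPA. Compounds were applied topically at 1 μmol/ear in acetone−CH2Cl2 (1:1). MPO activity, used as a marker of neutrophils, was measured in ear biopsies taken 4 h after application by an adapted Bradley/Suzuki method. Results are given as % MPO content, mean ± SEM, analysed by ANOVA with Dunnett test against control.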

| SMILES | ID50 (Mus musculus [1]) | Activity (Mus musculus [2]) | Activity (Mus musculus [1]) |
| --- | --- | --- | --- |
| COc1ccc2c(c1)c(CC(=O)O)c(C)n2C(=O)c1ccc(Cl)cc1 [INDOMETHACIN] | 0.24 µmol | 8.83% | – |
| C=C1[C@@H]2CC(=O)[C@H]([C@@H](C)OC(C)=O)[C@H]2[C@H](C(C)C)[C@@H](OC(=O)[C@@H](C)CC)[C@H]1OC(=O)/C=C(\C)CC | 0.17 µmol | 12.67% | Dose-dependent effect |
| C=C1[C@H]2[C@@H](/C(=C/C)C(=O)[C@H]2OC(=O)[C@@H](C)CC)[C@H]([C@@]2(C)CO2)[C@@H](OC(=O)[C@@H](C)CC)[C@H]1OC(=O)/C=C(\C)CC | 0.55 µmol | 11.07% | Dose-dependent effect |
| C=C1[C@H]2[C@@H]([C@@H]([C@@H](C)OC(C)=O)C(=O)[C@H]2OC(=O)[C@@H](C)CC)[C@H]([C@@]2(C)CO2)[C@@H](OC(=O)[C@@H](C)CC)[C@H]1OC(=O)/C=C(\C)CC | 0.18 µmol | 19.05% | Dose-dependent effect |
